Measurements published in ChEMBL document CHEMBL4229550, “An antimycobacterial pleuromutilin analogue effective against dormant bacilli” (Bioorg Med Chem, 2018).
In brackets after ≈: the same amount, converted by molar mass. Activity calls are given as the source filed them. The calls are words filed in the database; no cut-off is given here.

Assays:
[1] = tested on: Mycobacterium tuberculosis; experiment: Antibacterial activity against Mycobacterium tuberculosis Erdman infected in Balb/c mouse assessed as reduction in bacterial load in lungs at 200 mg/kg, po for 3 weeks starting from 10 days post infection measured on day 21 post infection; type: functional, Erdman = ATCC 35801
How it was run: (§1)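 Female BALB/c mice, 7–8 weeks old, are aerosol-infected with Mtb Erdman. From day 10 they receive oral gavage in water for three weeks, in groups of 5. Lungs and spleens are harvested at day 21 post-infection and plated for CFU. Efficacy is the log10 reduction in lung burden versus untreated (vehicle) controls.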

[2] = tested on: Mycolicibacterium smegmatis; experiment: Antibacterial activity against Mycobacterium smegmatis ATCC 607 incubated for 48 hrs under aerobic condition by MABA; type: functional; conditions: ATCC 607, 48 h, read-out: MIC100
How it was run: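 Mid-log culture at OD 0.5 was incubated with serial dilutions aerobically at 37 °C for 48 h. Resazurin was then added from a 0.08% stock for 1 h. MIC100 was the lowest concentration that stayed blue; absorbance was also read at 570/600 nm.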

[3] = Cmax in Balb/c mouse at 30 mg/kg, po; type: ADME, organism-based; parameters: dose 30 mg/kg, route oral; conditions: in vivo
How it was run: (§2)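 Single oral dose of 30 mg/kg in BALB/c mice (n = 6). Serum PK parameters were t1/2, tmax, Cmax and AUC over 0–24 h and to infinity. Oral bioavailability F was calculated against the 3 mg/kg IV dose.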

[4] = tested on: Escherichia coli; experiment: Inhibition of protein translation/transcription in Escherichia coli S30 cell extract at 0.5 ug/ml using circular DNA with pBESTluc after 60 mins by luciferase reporter gene assay; type: functional
How it was run: (§3)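 Coupled transcription/translation used E. coli S30 extract, amino acid mix and premix, with the pBESTluc template carrying firefly luciferase under the tac promoter. Compounds were added in DMSO and reactions were started with DNA. Incubation was 60 min at 37 °C, stopped on ice, and luciferase was read after adding assay substrate.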

[5] = tested on: Klebsiella pneumoniae; experiment: Antibacterial activity against Klebsiella pneumoniae ATCC 12019 incubated for 24 hrs under aerobic condition by MABA; type: functional; conditions: ATCC 12019, 24 h, read-out: MIC100
How it was run: (§4)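 Mid-log cultures at OD 0.5 were exposed to serial dilutions under aerobic conditions at 37 °C for 24 h. Resazurin was then added from a 0.08% stock for 1 h. MIC100 was the lowest concentration where the dye stayed blue (pink means growth). Absorbance was also read at 570 and 600 nm.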

[6] = tested on: Staphylococcus aureus; experiment: Bactericidal activity against Staphylococcus aureus incubated for 24 hrs under aerobic condition by MABA; type: functional
[7] = AUC (0 to 24 hrs) in Balb/c mouse serum at 30 mg/kg, po; type: ADME, organism-based; parameters: time < 24 hr, dose 30 mg/kg, route oral; how it was run: as §2
[8] = tested on: Streptococcus salivarius; experiment: Bactericidal activity against Streptococcus salivarius ATCC 6301 incubated for 24 hrs under aerobic condition by MABA; type: functional; conditions: ATCC 6301, 24 h
[9] = tested on: Enterococcus faecalis; experiment: Antibacterial activity against Enterococcus faecalis ATCC 349 incubated for 24 hrs under aerobic condition by MABA; type: functional; conditions: ATCC 349, 24 h, read-out: MIC100; how it was run: as §4
[10] = Efflux ratio of apparent permeability in human Caco2 cells at 10 uM after 2 hrs by LC-MS/MS analysis; type: ADME, cell-based; conditions: caco-2, 2 h
[11] = tested on: Mus musculus; experiment: Toxicity in po dosed Balb/c mouse assessed as effect on health measured for 7 days; type: organism-based; conditions: in vivo, 168 h
[12] = tested on: Mycobacterium tuberculosis; experiment: Antibacterial activity against Mycobacterium tuberculosis Erdman infected in Balb/c mouse assessed as reduction in bacterial load in lungs at 50 mg/kg, po for 3 weeks starting from 10 days post infection measured on day 21 post infection; type: functional, Erdman = ATCC 35801; how it was run: as §1
[13] = AUC (0 to 24 hrs) in Balb/c mouse lung at 30 mg/kg, po; type: ADME, organism-based; parameters: dose 30 mg/kg, time < 24 hr, route oral; conditions: in vivo
[14] = tested on: Staphylococcus aureus; experiment: Antibacterial activity against Staphylococcus aureus incubated for 24 hrs under aerobic condition by MABA; type: functional; conditions: read-out: MIC100
How it was run: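 Resazurin was then added from a 0.08% stock for 1 h. MIC100 was the lowest concentration where the dye stayed blue (pink means growth). Absorbance was also read at 570 and 600 nm.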

[15] = tested on: Clostridioides difficile; experiment: Bactericidal activity against Clostridium difficile ATCC 700057 incubated for 24 hrs […] by MABA; type: functional; conditions: ATCC 700057, 24 h
[16] = Half life in Balb/c mouse at 30 mg/kg, po; type: ADME, organism-based; conditions: in vivo
How it was run: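 Single 30 mg/kg oral dose in six BALB/c mice; serum half-life and tmax are derived from the concentration–time profile.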

[17] = tested on: Mycobacterium tuberculosis; experiment: Antibacterial activity against Mycobacterium tuberculosis Erdman infected in Balb/c mouse assessed as reduction in bacterial load in lungs at administered po for 3 weeks starting from 10 days post infection measured on day 21 post infection; type: functional, organism-based; conditions: Erdman = ATCC 35801; how it was run: as §1
[18] = tested on: Staphylococcus aureus; experiment: Bactericidal activity against Staphylococcus aureus BAA 44 incubated for 24 hrs under aerobic condition by MABA; type: functional; conditions: BAA 44, 24 h
[19] = tested on: Mycobacterium tuberculosis; experiment: Bactericidal activity against Mycobacterium tuberculosis H37Rv at 2 times MIC measured every 24 hrs up to 12 days by time kill assay relative to control; type: functional
How it was run: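 Mid-log H37Rv (OD 0.5) is diluted to OD 0.25 and exposed at MIC, 2×MIC or 4×MIC. Every 24 h cultures are diluted 10- to 10,000-fold and plated on 7H10/OADC agar. Plates are incubated 15 days at 37 °C before colony counts.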

[20] = tested on: Escherichia coli; experiment: Antibacterial activity against Escherichia coli ATCC 10798 incubated for 24 hrs under aerobic condition by MABA; type: functional; conditions: ATCC 10798, 24 h, read-out: MIC100; how it was run: as §4
[21] = tested on: Mycolicibacterium smegmatis; experiment: Bactericidal activity against Mycobacterium smegmatis ATCC 607 incubated for 48 hrs under aerobic condition by MABA; type: functional; conditions: ATCC 607, 48 h
[22] = tested on: Staphylococcus aureus; experiment: Bactericidal activity against Staphylococcus aureus ATCC 25923 incubated for 24 hrs under aerobic condition by MABA; type: functional; conditions: ATCC 25923, 24 h
[23] = Cmax in Balb/c mouse at 3 mg/kg, iv; type: ADME, organism-based; parameters: dose 3 mg/kg, route intravenous; conditions: in vivo
How it was run: (§5)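 Single IV dose of 3 mg/kg in BALB/c mice (n = 3). Serum concentration-time data were used to derive t1/2, Cmax and AUC over 0–24 h and to infinity.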

[24] = Half life in Sprague-Dawley rat liver microsomes at 500 ng/ml preincubated for 5 mins followed by NADPH addition by C-MS/MS analysis; type: ADME, microsome
[25] = AUC (0 to infinity) in Balb/c mouse at 3 mg/kg, iv; type: ADME, organism-based; parameters: dose 3 mg/kg, route intravenous, time infinity; conditions: in vivo; how it was run: as §5
[26] = tested on: Bacillus subtilis; experiment: Antibacterial activity against Bacillus subtilis ATCC 6051 incubated for 24 hrs under aerobic condition by MABA; type: functional; conditions: ATCC 6051, 24 h, read-out: MIC100; how it was run: as §4
[27] = tested on: Escherichia coli; experiment: Bactericidal activity against Escherichia coli ATCC 10798 incubated for 24 hrs under aerobic condition by MABA; type: functional; conditions: ATCC 10798, 24 h
[28] = tested on: Enterococcus faecalis; experiment: Bactericidal activity against Enterococcus faecalis ATCC 19433 incubated for 24 hrs under aerobic condition by MABA; type: functional; conditions: ATCC 19433, 24 h
[29] = tested on: Staphylococcus aureus; experiment: Bactericidal activity against Staphylococcus aureus BAA 1683 incubated for 24 hrs under aerobic condition by MABA; type: functional; conditions: BAA 1683, 24 h
[30] = tested on: Escherichia coli; experiment: Inhibition of protein translation/transcription in Escherichia coli S30 cell extract at 0.1 ug/ml using circular DNA with pBESTluc after 60 mins by luciferase reporter gene assay; type: functional; how it was run: as §3

In the case of `CC[C@]1(C)C[C@@H](OC(=O)CSC(C)(C)CNC(=O)[C@H](N)CC(C)C)[C@]2(C)[C@H](C)CC[C@]3(CC[C@@H](O)[C@H]32)[C@@H](C)[C@@H]1O`, the “log(activity)” value [1] is reported as 0.47, the MIC [2] is reported as 6.25 µg/mL (≈ 10.7 µM) and the Cmax [3] is reported as 1340 ng/mL. For the same compound, the inhibition [4] was “Active”, the MIC [5] was 12.5 µg/mL (≈ 21.4 µM) and the MBC [6] was 1.56 µg/mL (≈ 2.68 µM). For the same compound, the AUC(0-t) at 24 h [7] was 2500 ng·h/mL, the MBC [8] was over 25 µg/mL and the MIC [9] was over 25 µg/mL. For the same compound, the Ratio [10] was 5.44, the MTD [11] was over 200 mg/kg and the “log(activity)” value [12] was 0.03. The AUC [13] was 66281 ng·h/g, the MIC [14] was 0.78 µg/mL (≈ 1.34 µM) and the MBC [15] was 1.56 µg/mL (≈ 2.68 µM). The half-life [16] was 4.02 h, the Activity [17] was “Dose-dependent effect” and the MBC [18] was over 25 µg/mL. For the same compound, the Activity [19] was 100%, the MIC [20] was 12.5 µg/mL (≈ 21.4 µM) and the MBC [21] was 25 µg/mL (≈ 42.9 µM). For the same compound, the MBC [22] was over 25 µg/mL, the Cmax [23] was 1910 ng/mL and the t1/2 [24] was over 1 h. The AUC(0-inf) [25] was 1050 ng·h/mL, the MIC [26] was 25 µg/mL (≈ 42.9 µM) and the MBC [27] was over 25 µg/mL. For the same compound, the MBC [28] was 12.5 µg/mL (≈ 21.4 µM), the MBC [29] was over 25 µg/mL and the inhibition [30] was “Active”.
